Measurements: ChEMBL document CHEMBL4706701, “Synthesis and biological activity of selenopsammaplin A and its analogues as antitumor agents with DOT1L inhibitory activity” (Bioorg Med Chem, 2021)
pIC50: −log10 of the molar value. The source made the active and inactive calls. The rule behind the calls is not given here.

Columns and labels:
MDA-MB-231 [1] = experiment: Cytotoxicity against human MDA-MB-231 cells assessed as reduction in cell viability by SRB assay; assay type: functional, cell-based
Outline: (§1)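 Cells seeded in 96-well plates and exposed to compounds for the stated times. Zero-day controls were incubated 30 min. Cells were fixed and stained with 0.4% SRB in 1% acetic acid, and bound dye was dissolved in 10 mM Tris (pH 10.0). A515 was read, and IC50 was calculated by non-linear regression.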

MDA-MB-231 [2] = experiment: Up regulation of CDH1 expression in human MDA-MB-231 cells at 50 to 200 nM measured after 48 hrs by Western blot analysis; assay type: functional, cell-based; conditions: dose 50-200 nM
Outline: (§2)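 MDA-MB-231 cells exposed to compound for 48 h; lysates in 2× SDS sample buffer with orthovanadate and NaF, protein by BCA. 5–20 μg resolved on 8–15% SDS-PAGE, PVDF, BSA block, probed for E-cadherin, N-cadherin, ZEB1, vimentin; ECL detection, β-actin internal control, band densitometry. Mean ± SD (n = 3), three experiments.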

MDA-MB-231 [3] = experiment: Down regulation of ZEB1 expression in human MDA-MB-231 cells at 50 to 200 nM measured after 48 hrs by Western blot analysis; assay type: functional, cell-based; conditions: dose 50-200 nM; outline: as §2
MDA-MB-231 [4] = experiment: Antimetastatic activity against human MDA-MB-231 cells xenografted in BALB/c nu mouse assessed as reduction in luciferase signal in lung tissue at 5 to 15 mg/kg, ip administered thrice per week for 38 days measured 1 week post last dose by luciferase based imaging analysis; assay type: functional, organism-based; conditions: dose 5-15 mg/kg, time 45.0 day
Outline: (§3)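 Orthotopic luciferase-expressing MDA-MB-231 model in female BALB/c-nu mice, ip dosing in EtOH/Cremophor/saline (5:5:90) three times weekly for 38 days. One week later anesthetized mice imaged by IVIS 15 min after D-luciferin (150 mg/kg in PBS); lungs and other organs then excised and imaged ex vivo.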

MDA-MB-231 [5] = experiment: Up regulation of CDH1 mRNA expression in human MDA-MB-231 cells at 50 to 200 nM measured after 24 hrs by RT-PCR analysis; assay type: functional, cell-based; conditions: dose 50-200 nM
MDA-MB-231 [6] = experiment: Down regulation of CDH2 expression in human MDA-MB-231 cells at 50 to 200 nM measured after 48 hrs by Western blot analysis; assay type: functional, cell-based; conditions: dose 50-200 nM; outline: as §2
MDA-MB-231 [7] = experiment: Antimetastatic activity against human MDA-MB-231 cells xenografted in BALB/c nu mouse assessed as reduction in metastatic cells in lung tissue at 5 to 15 mg/kg, ip administered thrice per week for 38 days measured 1 week post last dose by H and E staining based immunohistochemical analysis; assay type: functional, organism-based; conditions: dose 5-15 mg/kg, time 45.0 day
Outline: (§4)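 Tumors and lungs from orthotopic MDA-MB-231/Luc nude mice (ip dosing three times weekly, 38 days) fixed in 4% PFA, paraffin-embedded, sectioned, antigen-retrieved. Lungs H&E-stained for metastatic cells; tumor sections immunostained for Ki67, H3K79me2, E-cadherin, vimentin with HRP detection, hematoxylin counterstain, imaged at 200×.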

[8] = Selectivity ratio of IC50 for human MCF-10A cells to IC50 for human A549 cells; assay type: toxicity; conditions: MCF-10A cells versus A549 cells, read-out: Ratio IC50
MDA-MB-231 [9] = experiment: Antitumor activity against human MDA-MB-231 cells xenografted in BALB/c nu mouse assessed as down regulation of Ki67 expression in tumor tissue at 5 to 15 mg/kg, ip administered thrice per week for 38 days measured 1 week post last dose by H and E staining based immunohistochemical analysis; assay type: functional, organism-based; conditions: dose 5-15 mg/kg, time 45.0 day; outline: as §4
MDA-MB-231 [10] = experiment: Antimetastatic activity against human MDA-MB-231 cells xenografted in BALB/c nu mouse assessed as reduction in luciferase signal in tumor site at 5 to 15 mg/kg, ip administered thrice per week for 38 days measured 1 week post last dose by luciferase based imaging analysis; assay type: functional, organism-based; conditions: dose 5-15 mg/kg, time 45.0 day; outline: as §3
[11] = molecular target: Histone-lysine N-methyltransferase, H3 lysine-79 specific (Homo sapiens) (UniProt Q8TEK3); experiment: Inhibition of DOT1L in human MDA-MB-231 cells assessed as effect on histone H3 methylation at 50 to 200 nM by Western blot analysis; assay type: cell-based; conditions: dose 50-200 nM
Outline: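 MDA-MB-231 cell lysates in 2× SDS buffer, protein by BCA; 5–20 μg on 8–15% SDS-PAGE, transferred to PVDF, BSA-blocked and probed with antibodies to H3K4me2, H3K27me2, H3K36me2, H3K79me2 and total histone H3; ECL detection. Mean ± SD (n = 3), three separate experiments.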

MDA-MB-231 [12] = experiment: Antitumor activity against human MDA-MB-231 cells xenografted in ip dosed BALB/c nu mouse assessed as down regulation of H3K79me2 expression in tumor tissue administered thrice per week for 38 days measured 1 week post last dose by Western blot analysis; assay type: functional, organism-based; conditions: dose 5-15 mg/kg, time 45.0 day
Outline: (§5)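 Frozen tumor portions from the orthotopic MDA-MB-231 nude mouse study homogenized in complete lysis buffer; protein by Bradford assay. Western blotting for H3K79me2, E-cadherin and vimentin, β-actin internal control, band intensities semi-quantified; three separate experiments.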

SNU-638 = experiment: Cytotoxicity against human SNU-638 cells assessed as reduction in cell viability by SRB assay; assay type: functional, cell-based; outline: as §1
MDA-MB-231 [13] = experiment: Antimetastatic activity against human MDA-MB-231 cells xenografted in ip dosed BALB/c nu mouse assessed as up regulation of E-cadherin expression in tumor tissue administered thrice per week for 38 days measured 1 week post last dose by Western blot analysis; assay type: functional, organism-based; conditions: dose 5-15 mg/kg, time 45.0 day; outline: as §5
[14] = Toxicity in human MDA-MB-231 cells xenografted BALB/c nu mouse assessed as change in body weight at 5 to 15 mg/kg, ip administered thrice per week for 38 days measured once per week during compound dosing; assay type: organism-based; conditions: in vivo, 912 h, dose 5-15 mg/kg, time 38 day
Outline: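 Female BALB/c-nu mice, 5–6 weeks old, received 1 × 10⁷ luciferase-expressing MDA-MB-231 cells in 50:50 DMEM/Matrigel into the fourth fat pad. At day 10, mice were randomized into groups of six. Dosing was i.p. three times weekly for 38 days, in vehicle EtOH/Cremophor/saline 5:5:90. Body weight was recorded weekly, and toxicity was judged by lethality and weight loss.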

[15] = molecular target: Histone-lysine N-methyltransferase, H3 lysine-79 specific (Homo sapiens) (UniProt Q8TEK3); experiment: Inhibition of human N-terminal GST-tagged DOT1L (2 to 416 residues) expressed in Escherichia coli at 200 nM using DOT1L substrate measured after 2 hrs in presence of SAM by ELISA
Outline: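 Cell-free DOT1L enzyme activity assay using 500 ng DOT1L per well. Compound was incubated 2 h before read-out. EPZ-5676 (100 nM) was the positive control. Mean ± SD (n = 3), representative of three separate experiments.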

[16] = Selectivity ratio of IC50 for human MCF-10A cells to IC50 for human SK-HEP1 cells
Outline: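 Cytotoxicity by SRB assay: cells seeded in 96-well plates and treated with compounds; fixed, stained with 0.4% SRB in 1% acetic acid, dye dissolved in 10 mM Tris (pH 10.0), absorbance read at 515 nm. IC50 by non-linear regression, means of at least three experiments; ratio of MCF10A IC50 to cancer-line IC50.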

MDA-MB-231 [17] = experiment: Antimigratory activity in human MDA-MB-231 cells assessed as suppression of wound closure after 24 hrs by microscopic analysis; assay type: functional, cell-based; conditions: dose 50-400 nM
Outline: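 MDA-MB-231 monolayers at 80–90% confluence scratched with a pipette tip, washed with PBS, then kept 24 h in medium with 1% FBS plus compound at various concentrations. Wounds photographed at 0 and 24 h; area measured by image analysis and expressed as wound healing (%) relative to the 0 h area. Mean ± SD (n = 3), three separate experiments.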

Sequence of Histone-lysine N-methyltransferase, H3 lysine-79 specific (Homo sapiens) (Q8TEK3 whole entry, looked up, the tested form may be a part): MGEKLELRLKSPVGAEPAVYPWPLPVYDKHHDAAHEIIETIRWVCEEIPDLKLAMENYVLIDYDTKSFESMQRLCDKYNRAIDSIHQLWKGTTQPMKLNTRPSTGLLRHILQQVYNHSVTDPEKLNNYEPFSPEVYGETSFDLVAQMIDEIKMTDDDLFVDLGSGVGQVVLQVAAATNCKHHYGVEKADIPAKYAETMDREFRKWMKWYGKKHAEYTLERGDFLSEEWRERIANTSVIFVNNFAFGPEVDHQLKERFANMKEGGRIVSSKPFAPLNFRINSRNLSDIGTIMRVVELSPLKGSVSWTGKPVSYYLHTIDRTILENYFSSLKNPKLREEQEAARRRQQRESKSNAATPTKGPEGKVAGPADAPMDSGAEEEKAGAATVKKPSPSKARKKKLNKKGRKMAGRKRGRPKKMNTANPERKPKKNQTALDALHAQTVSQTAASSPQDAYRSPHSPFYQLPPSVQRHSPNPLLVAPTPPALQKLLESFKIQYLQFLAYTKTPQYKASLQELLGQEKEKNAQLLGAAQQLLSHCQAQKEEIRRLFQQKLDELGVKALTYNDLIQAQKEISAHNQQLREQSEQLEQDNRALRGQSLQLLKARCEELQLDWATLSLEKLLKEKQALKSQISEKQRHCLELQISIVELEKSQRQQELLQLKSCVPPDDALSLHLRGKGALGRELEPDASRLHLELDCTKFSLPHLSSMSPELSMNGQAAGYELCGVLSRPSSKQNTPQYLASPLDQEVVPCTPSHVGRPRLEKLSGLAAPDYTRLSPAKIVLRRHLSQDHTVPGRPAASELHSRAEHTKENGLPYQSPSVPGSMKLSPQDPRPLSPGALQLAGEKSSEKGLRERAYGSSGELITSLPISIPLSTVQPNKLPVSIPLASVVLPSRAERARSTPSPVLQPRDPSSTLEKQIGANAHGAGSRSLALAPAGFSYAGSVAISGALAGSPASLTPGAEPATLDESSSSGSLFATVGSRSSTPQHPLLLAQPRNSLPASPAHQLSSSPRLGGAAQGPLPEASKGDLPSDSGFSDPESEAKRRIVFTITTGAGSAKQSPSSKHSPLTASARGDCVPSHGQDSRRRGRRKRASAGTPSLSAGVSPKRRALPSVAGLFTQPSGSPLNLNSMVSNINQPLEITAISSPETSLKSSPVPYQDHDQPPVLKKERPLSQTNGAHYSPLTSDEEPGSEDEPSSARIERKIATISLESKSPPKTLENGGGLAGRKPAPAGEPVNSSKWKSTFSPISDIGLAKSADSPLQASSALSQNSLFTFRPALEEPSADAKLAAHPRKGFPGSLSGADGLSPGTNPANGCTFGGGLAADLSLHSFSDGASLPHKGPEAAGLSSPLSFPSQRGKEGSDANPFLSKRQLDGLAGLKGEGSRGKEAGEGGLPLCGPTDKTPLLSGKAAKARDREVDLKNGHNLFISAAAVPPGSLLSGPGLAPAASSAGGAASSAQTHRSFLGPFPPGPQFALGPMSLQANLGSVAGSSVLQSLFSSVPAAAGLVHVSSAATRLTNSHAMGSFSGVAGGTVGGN

With `O=C(NCC[Se][Se]CCNC(=O)/C(Cc1ccccc1)=N/O)/C(Cc1ccccc1)=N/O` the pIC50 (MDA-MB-231 [1]) was 7.22, the Activity (MDA-MB-231 [2]) was “Active” and the Activity (MDA-MB-231 [3]) was “Active”. The Activity (MDA-MB-231 [4]) was “Active”, the Activity (MDA-MB-231 [5]) was “Active” and the Activity (MDA-MB-231 [6]) was “Active”. The Activity (MDA-MB-231 [7]) was “Active”, the selectivity ratio [8] was greater than 100 and the Activity (MDA-MB-231 [9]) was “Active”. The Activity (MDA-MB-231 [10]) was “Active”, the inhibition [11] was “Active” and the Activity (MDA-MB-231 [12]) was “Dose-dependent effect”. The pIC50 (SNU-638) was 7.30, the Activity (MDA-MB-231 [13]) was “Dose-dependent effect” and the Activity [14] was “Non-Toxic”. The inhibition [15] was “Active”, the “Ratio IC50” value [16] was greater than 100 and the Activity (MDA-MB-231 [17]) was “Dose-dependent effect”.
